Data published in ChEMBL document CHEMBL3120099, “Novel S1P(1) receptor agonists--part 2: from bicyclo[3.1.0]hexane-fused thiophenes to isobutyl substituted thiophenes” (J Med Chem, 2014).

Test system: not listed separately
Assay: Tmax in Wistar rat at 10 mg/kg, po
Assay type: ADME, organism-based
Design: dose 10 mg/kg, route oral
Conditions: in vivo
Method in brief: (§1)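 Male Wistar rats (~250 g), 10 mg/kg by gavage as a DMSO solution added to 7.5% succinylated gelatin in water (5% DMSO final). Sublingual blood under light isoflurane predose and at 0.5, 1, 2, 3, 4, 6, 8, 24 h into EDTA. Plasma LC-MS-MS after methanol precipitation. Noncompartmental parameters. Bioavailability referenced to 1 mg/kg iv.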

Tmax [h] | Structure (SMILES)
6 | CCc1cc(-c2noc(-c3sc(CC)c4c3CCC(C)(C)C4)n2)cc(C)c1OC[C@@H](O)CNC(=O)CO

Test system: not listed separately
Assay: Drug uptake in Wistar rat mesenteric lymph at 10 mg/kg, po after 1.7 hrs
Assay type: ADME, organism-based, Mesenteric lymph node
Design: dose 10 mg/kg, route oral
Conditions: read-out: Drug uptake
Method in brief: (§2)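 Male Wistar rats given 10 mg/kg orally in 5% DMSO/succinylated gelatin. At selected times, anesthesia with thiobutobarbital 150 mg/kg ip, laparotomy and thoracic lymph duct catheter. Mesenteric lymph collected for at least 10 min, with a plasma sample at mid-collection. Methanol precipitation, then LC-MS-MS with internal standard.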

concentration at 1.7 h [ng/mL] | Structure (SMILES)
4340 | CCc1cc(-c2noc(-c3sc(CC)c4c3CCC(C)(C)C4)n2)cc(C)c1OC[C@@H](O)CNC(=O)CO

Test system: not listed separately
Assay: Plasma concentration in Wistar rat at 10 mg/kg, po after 6 hrs
Assay type: ADME, organism-based
Design: dose 10 mg/kg, route oral
Conditions: not given

concentration at 6 h [ng/mL] | Structure (SMILES)
911 | CCc1cc(-c2noc(-c3sc(CC)c4c3CCC(C)(C)C4)n2)cc(C)c1OC[C@@H](O)CNC(=O)CO

Test system: not listed separately
Assay: Plasma concentration in Wistar rat at 10 mg/kg, po after 6 days
Assay type: ADME, organism-based
Design: dose 10 mg/kg, route oral
Conditions: not given

concentration at 144 h [ng/mL] | Structure (SMILES)
66 | CCc1cc(-c2noc(-c3sc(CC)c4c3CCC(C)(C)C4)n2)cc(C)c1OC[C@@H](O)CNC(=O)CO

Test system: not listed separately
Assay: Cmax in Wistar rat plasma at 10 mg/kg, po
Assay type: ADME, organism-based
Design: dose 10 mg/kg, route oral
Conditions: not given
Method in brief: as §2

Cmax [ng/mL] | Structure (SMILES)
911 | CCc1cc(-c2noc(-c3sc(CC)c4c3CCC(C)(C)C4)n2)cc(C)c1OC[C@@H](O)CNC(=O)CO

Test system: not listed separately
Assay: Oral bioavailability in Wistar rat at 10 mg/kg
Assay type: ADME, organism-based
Conditions: in vivo
Method in brief: as §1

bioavailability [%] | Structure (SMILES)
> 33 | CCc1cc(-c2noc(-c3sc(CC)c4c3CCC(C)(C)C4)n2)cc(C)c1OC[C@@H](O)CNC(=O)CO

Test system: not listed separately
Assay: Half life in Wistar rat at 1 mg/kg, iv
Assay type: ADME, organism-based
Design: dose 1 mg/kg, route intravenous
Conditions: in vivo
Method in brief: (§3)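 Male Wistar rats (~250 g), jugular vein and carotid artery catheters implanted 2 days before dosing under isoflurane with buprenorphine analgesia. 1 mg/kg given as a 5 min jugular infusion in aqueous mixed micellar vehicle (phospholipids, bile acids). Serial EDTA blood sampling up to 24 h. Plasma analysed by LC-MS-MS after methanol precipitation. Noncompartmental analysis.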

half-life [h] | Structure (SMILES)
21 | CCc1cc(-c2noc(-c3sc(CC)c4c3CCC(C)(C)C4)n2)cc(C)c1OC[C@@H](O)CNC(=O)CO

Test system: not listed separately
Assay: Tmax in Wistar rat mesenteric lymph at 10 mg/kg, po
Assay type: ADME, organism-based, Mesenteric lymph node
Design: dose 10 mg/kg, route oral
Conditions: not given
Method in brief: as §2

Tmax [h] | Structure (SMILES)
3 | CCc1cc(-c2noc(-c3sc(CC)c4c3CCC(C)(C)C4)n2)cc(C)c1OC[C@@H](O)CNC(=O)CO

Test system: not listed separately
Assay: Plasma concentration in Wistar rat at 10 mg/kg, po after 24 hrs
Assay type: ADME, organism-based
Design: dose 10 mg/kg, route oral
Conditions: not given

concentration at 24 h [ng/mL] | Structure (SMILES)
530 | CCc1cc(-c2noc(-c3sc(CC)c4c3CCC(C)(C)C4)n2)cc(C)c1OC[C@@H](O)CNC(=O)CO

Test system: not listed separately
Assay: Plasma concentration in Wistar rat at 10 mg/kg, po after 1.7 hrs
Assay type: ADME, organism-based
Design: dose 10 mg/kg, route oral
Conditions: not given
Method in brief: as §2

concentration at 1.7 h [ng/mL] | Structure (SMILES)
58.1 | CCc1cc(-c2noc(-c3sc(CC)c4c3CCC(C)(C)C4)n2)cc(C)c1OC[C@@H](O)CNC(=O)CO

Test system: not listed separately
Assay: Drug uptake in Wistar rat mesenteric lymph at 10 mg/kg, po after 3 hrs
Assay type: ADME, organism-based, Mesenteric lymph node
Design: dose 10 mg/kg, route oral
Conditions: read-out: Drug uptake
Method in brief: as §2

concentration at 3 h [ng/mL] | Structure (SMILES)
8090 | CCc1cc(-c2noc(-c3sc(CC)c4c3CCC(C)(C)C4)n2)cc(C)c1OC[C@@H](O)CNC(=O)CO

Test system: not listed separately
Assay: AUC (0 to 24 hrs) in Wistar rat mesenteric lymph at 10 mg/kg, po
Assay type: ADME, organism-based, Mesenteric lymph node
Design: time < 24 hr, dose 10 mg/kg, route oral
Conditions: in vivo

AUC [ng·h/mL] | Structure (SMILES)
70500 | CCc1cc(-c2noc(-c3sc(CC)c4c3CCC(C)(C)C4)n2)cc(C)c1OC[C@@H](O)CNC(=O)CO

Test system: Plasma
Assay: AUC (0 to 24 hrs) in Wistar rat plasma at 10 mg/kg, po
Assay type: ADME, organism-based
Design: time < 24 hr, dose 10 mg/kg, route oral
Conditions: in vivo

AUC [ng·h/mL] | Structure (SMILES)
1660 | CCc1cc(-c2noc(-c3sc(CC)c4c3CCC(C)(C)C4)n2)cc(C)c1OC[C@@H](O)CNC(=O)CO

Test system: not listed separately
Assay: Drug uptake in Wistar rat mesenteric lymph at 10 mg/kg, po after 1 hr
Assay type: ADME, organism-based, Mesenteric lymph node
Design: dose 10 mg/kg, route oral
Conditions: read-out: Drug uptake
Method in brief: as §2

concentration at 1 h [ng/mL] | Structure (SMILES)
5790 | CCc1cc(-c2noc(-c3sc(CC)c4c3CCC(C)(C)C4)n2)cc(C)c1OC[C@@H](O)CNC(=O)CO

Test system: Rattus norvegicus
Assay: Clearance in Wistar rat at 1 mg/kg, iv
Assay type: ADME, organism-based
Design: dose 1 mg/kg, route intravenous
Conditions: in vivo
Method in brief: as §3

clearance [mL/min/kg] | Structure (SMILES)
2 | CCc1cc(-c2noc(-c3sc(CC)c4c3CCC(C)(C)C4)n2)cc(C)c1OC[C@@H](O)CNC(=O)CO

Test system: not listed separately
Assay: AUC (0 to 24 hrs) in Wistar rat at 10 mg/kg, po
Assay type: ADME, organism-based
Design: time < 24 hr, dose 10 mg/kg, route oral
Conditions: plasma

AUC(0-t) at 24 h [ng·h/mL] | Structure (SMILES)
28100 | CCc1cc(-c2noc(-c3sc(CC)c4c3CCC(C)(C)C4)n2)cc(C)c1OC[C@@H](O)CNC(=O)CO

Test system: not listed separately
Assay: Drug uptake in Wistar rat mesenteric lymph at 10 mg/kg, po after 24.8 hrs
Assay type: ADME, organism-based, Mesenteric lymph node
Design: dose 10 mg/kg, route oral
Conditions: read-out: Drug uptake
Method in brief: as §2

concentration at 24.8 h [ng/mL] | Structure (SMILES)
684 | CCc1cc(-c2noc(-c3sc(CC)c4c3CCC(C)(C)C4)n2)cc(C)c1OC[C@@H](O)CNC(=O)CO
